Source: ChEMBL document CHEMBL1125651, “Nucleosides and nucleotides. 95. Improved synthesis of 1-(2-azido-2-deoxy-beta-D-arabinofuranosyl)cytosine (cytarazid) and -thymine. Inhibitory spectrum of cytarazid on the growth of various human tumor cells in vitro” (J Med Chem, 1991)
Converted amounts (≈) assume the structure as drawn. Values belong to the compound of their own block, whether it stands above or below them.

How the values were obtained:
PC-13 [1] = assay: In vitro inhibitory effect measured against human lung large-cell carcinoma PC-13 tumor cells at 100 ug/mL; format: functional
Method in brief: (§1)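 MTT viability assay after 72 h exposure at 37 °C in a CO2 incubator. Cells at 1 × 10^4 cells/mL in RPMI 1640 with 10% heat-inactivated FBS and 50 μg/mL kanamycin. Percent inhibition = [1 − OD570 of sample/OD570 of untreated control] × 100. Representative of three separate experiments.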

NUGC-4 [2] = assay: In vitro inhibitory effect measured against human stomach adenocarcinoma NUGC-4 tumor cells at 100 ug/mL; format: functional; method in brief: as §1
HOS [3] = assay: In vitro inhibitory effect measured against human osteosarcoma HOS tumor cells at 100 ug/mL; format: functional; method in brief: as §1
SK-ES1 = assay: In vitro inhibitory effect measured against human osteosarcoma SK-ES-1 tumor cells; format: functional, cell-based
Method in brief: (§2)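 Cells seeded at 1 × 10^4 cells/mL in RPMI 1640 with 10% heat-inactivated FBS and 50 μg/mL kanamycin. Cultured 72 h at 37 °C in a CO2 incubator with a range of compound concentrations. Viability read by MTT colorimetric assay at OD 570 nm against untreated control wells. IC50 is the μg/mL concentration giving 50% growth inhibition; representative of three separate experiments.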

MKN-28 = assay: In vitro inhibitory effect measured against human stomach adenocarcinoma MKN-28 tumor cells; format: functional, cell-based; method in brief: as §2
ST-KM-1 [4] = assay: In vitro inhibitory effect measured against human stomach adenocarcinoma ST-KM tumor cells at 100 ug/mL; format: functional; method in brief: as §1
OST [5] = assay: In vitro inhibitory effect measured against human osteosarcoma OST tumor cells at 100 ug/mL; format: functional; method in brief: as §1
PC-3 [6] = assay: In vitro inhibitory effect measured against human lung adenocarcinoma PC-3 tumor cells at 100 ug/mL; format: functional; method in brief: as §1
QG-56 [7] = assay: In vitro inhibitory effect measured against human lung suamous-cell carcinoma QG-56 tumor cells at 100 ug/mL; format: functional; method in brief: as §1
HT-1080 = assay: In vitro inhibitory effect measured against human fibrosarcoma HT1080 tumor cells; format: functional, cell-based; method in brief: as §2
HOS-TE85 = assay: In vitro inhibitory effect measured against human osteosarcoma MNNG-HOS tumor cells; format: functional, cell-based; method in brief: as §2
PC-9 = assay: In vitro inhibitory effect measured against human lung adenocarcinoma PC-9 tumor cells; format: functional, cell-based; method in brief: as §2
SAOS-2 = assay: In vitro inhibitory effect measured against human osteosarcoma SAOS-2 tumor cells; format: functional, cell-based; method in brief: as §2
U2OS [8] = assay: In vitro inhibitory effect measured against human osteosarcoma U20-S tumor cells at 100 ug/mL; format: functional; method in brief: as §1
NCC = assay: In vitro inhibitory effect measured against human renal cell carcinoma NCC-nu tumor cells; format: functional, cell-based; method in brief: as §2
PC-8 = assay: In vitro inhibitory effect measured against human lung adenocarcinoma PC-8 tumor cells; format: functional, cell-based; method in brief: as §2
MFH-ST [9] = assay: In vitro inhibitory effect measured against human malignant fibrous histiocytoma MFH-ST tumor cells at 100 ug/mL; format: functional; method in brief: as §1
KHOS-321H = assay: In vitro inhibitory effect measured against human osteosarcoma KHOS-321H tumor cells; format: functional, cell-based; method in brief: as §2
MG-63 [10] = assay: In vitro inhibitory effect measured against human osteosarcoma MG-63 tumor cells at 100 ug/mL; format: functional; method in brief: as §1
OST [11] = assay: In vitro inhibitory effect measured against human osteosarcoma OST tumor cells; format: functional, cell-based; method in brief: as §2
PC-3 [12] = assay: In vitro inhibitory effect measured against human lung adenocarcinoma PC-3 tumor cells; format: functional, cell-based; method in brief: as §2
ST-KM-1 [13] = assay: In vitro inhibitory effect measured against human stomach adenocarcinoma ST-KM tumor cells; format: functional, cell-based; method in brief: as §2
MFH-ST [14] = assay: In vitro inhibitory effect measured against human malignant fibrous histiocytoma MFH-ST tumor cells; format: functional, cell-based; method in brief: as §2
T-24 = assay: In vitro inhibitory effect measured against human bladder transitional cell carcinoma T-24 tumor cells; format: functional, cell-based; method in brief: as §2
QG-56 [15] = assay: In vitro inhibitory effect measured against human lung suamous-cell carcinoma QG-56 tumor cells; format: functional, cell-based; method in brief: as §2
NUGC-4 [16] = assay: In vitro inhibitory effect measured against human stomach adenocarcinoma NUGC-4 tumor cells; format: functional, cell-based; method in brief: as §2
PC-13 [17] = assay: In vitro inhibitory effect measured against human lung large-cell carcinoma PC-13 tumor cells; format: functional, cell-based; method in brief: as §2
PC-6 = assay: In vitro inhibitory effect measured against human lung small-cell carcinoma PC-6 tumor cells; format: functional, cell-based; method in brief: as §2
MG-63 [18] = assay: In vitro inhibitory effect measured against human osteosarcoma MG-63 tumor cells; format: functional, cell-based; method in brief: as §2
HOS [19] = assay: In vitro inhibitory effect measured against human osteosarcoma HOS tumor cells; format: functional, cell-based; method in brief: as §2
U2OS [20] = assay: In vitro inhibitory effect measured against human osteosarcoma U20-S tumor cells; format: functional, cell-based; method in brief: as §2

- IC50 (SK-ES1): 0.09 µg/mL (≈ 0.37 µM)
- IC50 (MKN-28): 4.5 µg/mL (≈ 18.5 µM)
- IC50 (HT-1080): 0.13 µg/mL (≈ 0.534 µM)
- IC50 (HOS-TE85): 2.6 µg/mL (≈ 10.7 µM)
- IC50 (PC-9): 1.6 µg/mL (≈ 6.58 µM)
- IC50 (SAOS-2): 2.7 µg/mL (≈ 11.1 µM)
- IC50 (NCC): 0.13 µg/mL (≈ 0.534 µM)
- IC50 (PC-8): 0.28 µg/mL (≈ 1.15 µM)
- IC50 (KHOS-321H): 0.27 µg/mL (≈ 1.11 µM)
SMILES: Nc1ccn([C@@H]2O[C@H](CO)[C@@H](O)[C@@H]2O)c(=O)n1 [CYTARABINE]
- inhibition at 100 µg/mL (PC-13 [1]): 40%
- inhibition at 100 µg/mL (NUGC-4 [2]): 49.9%
- inhibition at 100 µg/mL (HOS [3]): 45.4%
- inhibition at 100 µg/mL (ST-KM-1 [4]): 48.6%
- inhibition at 100 µg/mL (OST [5]): 48%
- inhibition at 100 µg/mL (PC-3 [6]): 46.2%
- inhibition at 100 µg/mL (QG-56 [7]): 24.4%
- inhibition at 100 µg/mL (U2OS [8]): 43.9%
- inhibition at 100 µg/mL (MFH-ST [9]): 47.9%
- inhibition at 100 µg/mL (MG-63 [10]): 29.5%

- IC50 (OST [11]): 6.4 µg/mL (≈ 23.9 µM)
- IC50 (PC-3 [12]): 18 µg/mL (≈ 67.1 µM)
- IC50 (SK-ES1): 1.1 µg/mL (≈ 4.1 µM)
- IC50 (MKN-28): 2.2 µg/mL (≈ 8.2 µM)
- IC50 (ST-KM-1 [13]): 1.1 µg/mL (≈ 4.1 µM)
- IC50 (MFH-ST [14]): 14 µg/mL (≈ 52.2 µM)
- IC50 (T-24): 0.56 µg/mL (≈ 2.09 µM)
- IC50 (QG-56 [15]): 5.4 µg/mL (≈ 20.1 µM)
- IC50 (NUGC-4 [16]): 1.4 µg/mL (≈ 5.22 µM)
- IC50 (HT-1080): 1.6 µg/mL (≈ 5.96 µM)
- IC50 (HOS-TE85): 1.5 µg/mL (≈ 5.59 µM)
- IC50 (PC-9): 1 µg/mL (≈ 3.73 µM)
- IC50 (PC-13 [17]): 18 µg/mL (≈ 67.1 µM)
- IC50 (SAOS-2): 2.8 µg/mL (≈ 10.4 µM)
- IC50 (PC-6): 18 µg/mL (≈ 67.1 µM)
- IC50 (NCC): 1.8 µg/mL (≈ 6.71 µM)
- IC50 (PC-8): 1.2 µg/mL (≈ 4.47 µM)
- IC50 (MG-63 [18]): 30 µg/mL (≈ 112 µM)
- IC50 (HOS [19]): 9.4 µg/mL (≈ 35 µM)
- IC50 (U2OS [20]): 14 µg/mL (≈ 52.2 µM)
- IC50 (KHOS-321H): 0.62 µg/mL (≈ 2.31 µM)
SMILES: [N-]=[N+]=N[C@H]1[C@H](O)[C@@H](CO)O[C@H]1n1ccc(N)nc1=O [CYTARAZID]
